Assays:
[1] = biological target: T1, human GLUT1 (Homo sapiens, UniProt P11166); test: GLUT1 transport assay; type: cell-based; details: 100 μM compound
T1 sequence (P11166 1-492): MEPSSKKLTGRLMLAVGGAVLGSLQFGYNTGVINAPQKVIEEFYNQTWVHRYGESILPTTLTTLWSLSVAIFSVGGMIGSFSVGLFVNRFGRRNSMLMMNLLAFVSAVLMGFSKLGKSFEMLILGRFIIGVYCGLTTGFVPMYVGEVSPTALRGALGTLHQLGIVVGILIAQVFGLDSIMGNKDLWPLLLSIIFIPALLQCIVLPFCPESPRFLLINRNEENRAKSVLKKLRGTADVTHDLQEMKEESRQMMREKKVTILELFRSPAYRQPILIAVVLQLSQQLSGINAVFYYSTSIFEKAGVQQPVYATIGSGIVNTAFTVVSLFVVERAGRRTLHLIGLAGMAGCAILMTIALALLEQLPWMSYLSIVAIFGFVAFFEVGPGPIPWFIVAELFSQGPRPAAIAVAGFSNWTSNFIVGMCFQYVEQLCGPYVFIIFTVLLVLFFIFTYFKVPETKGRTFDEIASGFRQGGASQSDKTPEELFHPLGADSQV
How it was run: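 hxt0 yeast VW4000fgy1 expressing human GLUT1 was grown at 30 °C in SC-uracil with 2% maltose for 2–3 days, then 2% glucose for 1–2 days. Cells were resuspended in PBS pH 7.4 at OD600 ~10 and given 100 µM compound (1% DMSO final). Uptake of 5 mM 14C-glucose ran 10 min, then ice-cold KPi/LiCl quench pH 5.5, filtration and scintillation counting. Activity was taken relative to 1% DMSO and 200 µM phloretin.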

[2] = biological target: T2, human GLUT4 (Homo sapiens, UniProt P14672); test: GLUT4 transport assay; type: cell-based; details: 100 μM compound
T2 sequence (P14672 1-509): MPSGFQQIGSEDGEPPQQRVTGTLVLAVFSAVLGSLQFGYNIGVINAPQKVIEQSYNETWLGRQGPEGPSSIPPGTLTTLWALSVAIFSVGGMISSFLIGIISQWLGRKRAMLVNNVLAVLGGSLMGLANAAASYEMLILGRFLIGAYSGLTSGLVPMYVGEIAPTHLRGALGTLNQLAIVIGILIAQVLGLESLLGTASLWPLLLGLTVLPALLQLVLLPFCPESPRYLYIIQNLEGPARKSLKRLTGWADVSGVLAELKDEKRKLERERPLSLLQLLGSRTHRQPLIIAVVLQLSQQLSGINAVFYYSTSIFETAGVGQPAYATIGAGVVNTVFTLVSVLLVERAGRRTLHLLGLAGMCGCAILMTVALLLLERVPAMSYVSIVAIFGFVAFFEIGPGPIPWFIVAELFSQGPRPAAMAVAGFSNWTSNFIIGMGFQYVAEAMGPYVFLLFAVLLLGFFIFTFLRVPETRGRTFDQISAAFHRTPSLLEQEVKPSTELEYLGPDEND
How it was run: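 GLUT4 was expressed in hxt0 yeast VW4000fgy1erg4 grown at 30 °C in SC-uracil with 1% maltose, then 0.2% glucose. Washed cells were assayed in PBS pH 7.4 at OD600 ~10 with 100 µM compound (1% DMSO final) and 5 mM 14C-glucose for 10 min. The reaction was stopped with cold KPi/LiCl pH 5.5, then filtered and counted by scintillation. Values are relative to 1% DMSO and 200 µM phloretin controls.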

[3] = tested on: human GLUT5; test: GLUT5 transport assay; type: cell-based; details: 100 μM compound; 10 mM C14-fructose
How it was run: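 VW4000 hxt0 yeast carrying human GLUT5 was grown for 1 day in YEP with 2% maltose and 100 µg/ml G418, then 1–2 days in 2% fructose with G418, at 30 °C. Cells in PBS pH 7.4 at OD600 ~10 received 100 µM compound (1% DMSO final) and 10 mM 14C-fructose for 10 min. Cold quench pH 5.5 and filtration followed, with scintillation read-out. Controls: 1% DMSO and 100 µM MSNBA.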

[4] = tested on: CEM cells; test: Cell cycle analysis by flow cytometry; type: cell-based, human; details: CEM, 10, 25 or 50 μM, 72 h
[5] = tested on: normal WBCs; test: MTT viability assay on non-transformed WBCs; type: cell-based, human; details: 187.2 μM vs 1.7 μM
[6] = tested on: p-mTOR, CDK2, GRP78 and Caspase 3 in F18-treated cells; test: Western blotting of cell signaling proteins; type: cell-based, human; details: 10 μM, 6 h
How it was run: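 Treated cells were washed in cold PBS and lysed in Laemmli buffer (62.5 mM Tris-HCl pH 6.8, 10% glycerol, 2% SDS) with protease inhibitors, then sonicated and protein quantified. Membranes were blocked 45 min in PBS-Tween-5% milk. Primary antibodies ran 3 h and secondary 1 h, both at room temperature. Controls: untreated and staurosporine.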

[7] = tested on: CEM xenograft tumor; details: for xenograft volume of untreated group relative to treated group: SCID mice, CEM xenograft, doxorubicin 20 mg/kg i.p., F18 50 mg/kg i.p., 18 days
[8] = Differential Nuclear Staining; type: cell-based; details: human
How it was run: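 CC50 determined by DNS assay in CCRF-CEM (RPMI) and in non-cancerous HS-27 fibroblasts (DMEM). Both media had 10% FBS and penicillin/streptomycin, at 37 °C and 5% CO2. Cells were seeded at 10,000/well (HS-27 at 3,000/well) and treated at 0.5–100 µM for 48 h, in quadruplicate. Hoechst and PI were added 2 h before imaging. Controls: DMSO, H2O2 and untreated. Ratio = HS-27 CC50 / CEM CC50.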

[9] = tested on: GLUT1; details: read-out: GLUT1 IC50; commercially available GLUT1 inhibitor; cited from earlier work

Compound	decrease of relative transport activity of GLUT1, primary screen [1]	decrease of relative transport activity of GLUT4, primary screen [2]	inhibition of GLUT5 transport activity, primary screen [3]	xenograft volume of untreated group relative to treated group [7]	further results
Cc1cccc2sc(NC(=O)CN3C(=O)S/C(=C/c4ccco4)C3=O)nc12 [Compound F8, 2-(5-(Furan-2-ylmethylene)-2,4-dioxothiazolidin-3-yl)-N-(4-methylbenzo[d]thiazol-2-yl)acetamide]	at least 50%	at least 50%			
O=C(CN1C(=O)S/C(=C/c2ccco2)C1=O)Nc1ccc([N+](=O)[O-])cc1 [Compound F14, 2-(5-(Furan-2-ylmethylene)-2,4-dioxothiazolidin-3-yl)-N-(4-nitrophenyl) acetamide]	did not inhibit	did not inhibit	did not inhibit		
O=C(CN1C(=O)S/C(=C/c2ccco2)C1=O)Nc1nc2ccccc2s1 [Compound F18, N-(benzo[d]thiazol-2-yl)-2-(5-(furan-2-ylmethylene)-2,4-dioxothiazolidin-3-yl)acetamide]	at least 50%	at least 50%	neither F18 nor F19 affected the transport activity of GLUT5	~2 times	cell cycle effect [4]: arrest of the cell cycle in the sub G0/G1phase; GLUT1 relative activity retained [1]: almost completely; ratio of IC50 WBCs to CEM cell line [5]: 100 times; caspase 3 [6]: activation; level of CDK2 [6]: decrease; level of endoplasmic stress marker GRP78 [6]: increase; level of phosphorylated mTOR [6]: decrease; weight loss or signs of toxicity ([7]; mouse, in vivo, ip, 50 mg/kg): no considerable weight loss or any other noticeable signs of toxicity
O=C(CN1C(=O)S/C(=C/c2ccco2)C1=O)Nc1ccc(Cl)c(Cl)c1 [Compound F19, N-(3,4-dichlorophenyl)-2-(5-(furan-2-ylmethylene)-2,4-dioxothiazolidin-3-yl) acetamide]	at least 50%	at least 50%	neither F18 nor F19 affected the transport activity of GLUT5		selectivity ratio at 48 h [8]: > 12.8
CC(=O)CC(=O)Nc1ccc(Cl)c(C(F)(F)F)c1 [Fasentin]					IC50 [9]: 10 µM
COc1cccc2c1C(=O)c1c(O)c3c(c(O)c1C2=O)C[C@@](O)(C(=O)CO)C[C@@H]3O[C@H]1C[C@H](N)[C@H](O)[C@H](C)O1 [doxorubicin, reference compound]				approximately 1.5 times	
